Experimental data from different studies.
Compare with care: the assays were run in different laboratories.
Target: Serine/threonine-protein kinase haspin (HASPIN, Homo sapiens, UniProt Q8TF76)
Sequence (Q8TF76 1-798, as in one of the studies): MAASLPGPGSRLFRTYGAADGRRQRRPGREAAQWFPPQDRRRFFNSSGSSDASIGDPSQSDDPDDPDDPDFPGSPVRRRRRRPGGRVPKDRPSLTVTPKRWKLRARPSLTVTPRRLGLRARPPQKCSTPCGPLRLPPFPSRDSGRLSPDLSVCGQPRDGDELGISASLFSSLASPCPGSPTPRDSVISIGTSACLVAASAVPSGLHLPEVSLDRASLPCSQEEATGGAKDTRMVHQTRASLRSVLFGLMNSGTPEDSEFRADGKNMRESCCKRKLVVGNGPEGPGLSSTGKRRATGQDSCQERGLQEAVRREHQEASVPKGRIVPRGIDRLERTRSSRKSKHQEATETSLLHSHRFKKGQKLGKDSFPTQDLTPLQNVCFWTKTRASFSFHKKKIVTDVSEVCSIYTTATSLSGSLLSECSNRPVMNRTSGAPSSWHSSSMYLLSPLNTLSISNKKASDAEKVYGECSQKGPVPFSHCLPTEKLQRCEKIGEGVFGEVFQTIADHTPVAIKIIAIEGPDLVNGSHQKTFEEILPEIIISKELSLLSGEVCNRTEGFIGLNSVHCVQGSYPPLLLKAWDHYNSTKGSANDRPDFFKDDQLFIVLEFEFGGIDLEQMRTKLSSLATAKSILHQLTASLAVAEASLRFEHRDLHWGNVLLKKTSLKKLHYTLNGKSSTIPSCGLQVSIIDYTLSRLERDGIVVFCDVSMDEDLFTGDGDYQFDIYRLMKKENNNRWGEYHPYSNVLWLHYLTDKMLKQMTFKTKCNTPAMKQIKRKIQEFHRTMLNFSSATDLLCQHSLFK

SMILES | test | conditions | remaining binding [%]
CS(=O)(=O)N1CCCC(NC(=O)[C@H](CCC2CCCCC2)NC(=O)c2ccc(CNc3ncnc4c3nnn4-c3ccccc3)cc2)C1 (stereo partly shown) | cell-free assay, competition with immobilised ligand | 0.1 µM | 100
O=C(NCC1CCOCC1)c1n[nH]cc1NC(=O)c1c(F)cccc1F | binding, competition with immobilised ligand | 1 µM | 88
COc1cnc(Nc2cccc(S(N)(=O)=O)c2)nc1N1CCN(c2ccccc2)CC1 | binding, competition with immobilised ligand | 1 µM | 82
O=C(NCCCN1CCOCC1)c1ccc(Nc2nccc(-c3cc4ccccc4s3)n2)cc1 | binding, competition with immobilised ligand | 1 µM | 80
CN(C)c1nccc(-c2cnn3ncccc23)n1 | binding | 1 µM | 1.5
COc1cnc(Nc2cccc(S(N)(=O)=O)c2)nc1N1CCN(c2ccccc2)C(=O)C1 | binding, competition with immobilised ligand | 1 µM | 89
O=C1NC(c2ccccn2)Sc2ccccc21 (stereo not shown) | cell-free assay, competition with immobilised ligand | 1 µM | 100
C=CC(=O)N1CCC(C(=O)NCC(=O)N2CCN(c3nc(-c4cnc(N)nc4C(F)F)nc(N4CCOCC4)n3)CC2)CC1 | binding, competition with immobilised ligand | 1 µM | 75
O=C(Nc1cnc(Oc2ccc(F)cc2)nc1)N1CCc2ncccc2[C@@H]1c1ccc(F)cc1 | cell-free assay, competition with immobilised ligand | 1 µM | 93
Nc1ncc2c(n1)-c1c([nH]c3ccc(C#CC4CC4)cc13)CCCC2 | binding, competition with immobilised ligand | 1 µM | 100
F[C@@H]1CCN(c2nccc(-c3cnn4ncccc34)n2)C1 | binding | 1 µM | 15
O=C(c1ccc(Nc2nccc(-c3cc4ccccc4s3)n2)cc1)N1CCC(N2CCCC2)CC1 | binding, competition with immobilised ligand | 1 µM | 64
N[C@@H]1CCN(c2nccc(-c3cnn4ncccc34)n2)C1 | binding | 1 µM | 2.5
COc1ccc2cc(OCC3(C(=O)O)CN(C(=O)c4ccc(F)cc4)C3)ccc2c1 | cell-free assay, competition with immobilised ligand | 1 µM | 100
C[C@H]1CCN(c2nccc(-c3cnn4ncccc34)n2)C1 | binding | 1 µM | 2.1
C[C@H](c1ccnc(Nc2nc3ccc(-c4cc(N(C)C)ncn4)cc3[nH]2)c1)N1CCN(C(=O)CC(F)(F)F)CC1 | cell-free assay, competition with immobilised ligand | 0.1 µM | 100
CN(c1nccc(-c2cnn3ncccc23)n1)C1CC1 | binding | 1 µM | 18
FC(F)(F)Oc1cccc(-c2cnc3ccc(-c4ccncc4)nn23)c1 | binding, competition with immobilised ligand | 5 µM | 4.6
CN(CCCC(F)(F)F)c1nccc(-c2cnn3ncccc23)n1 | binding | 1 µM | 11
O=C(NCCCN1CCOCC1)c1ccc(Nc2ncc(Cl)c(-c3ccc(Cl)s3)n2)cc1 | binding, competition with immobilised ligand | 1 µM | 51
C[C@H](NC(=O)c1cnc2n1[C@](C)(Cc1ccc(C#N)cc1)C(=O)N2c1cc(Cl)c(F)c(Cl)c1)C(=O)NC1(c2ccccn2)CC1 | cell-free assay, competition with immobilised ligand | 1 µM | 100
CC1CCCN1c1nccc(-c2cnn3ncccc23)n1 (stereo not shown) | binding | 1 µM | 21
